# According to ChEMBL document CHEMBL3608272, “Design, synthesis and anticancer properties of novel oxa/azaspiro[4,5]trienones as potent apoptosis inducers through mitochondrial disruption” (2015):
# Active and inactive are the calls of the source. No cut-off for these calls is given here.
# How the values were obtained:
# [1] = system: DU-145; assay: Anti-proliferative activity against human DU145 cells incubated for 48 hrs by SRB assay; type: functional; settings: DU-145, 48 h
# In short: (§1)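 SRB assay. Cells in DMEM with 10% FBS were seeded and grown 24 h at 37 °C in CO2. Compounds were diluted from a 10 mM DMSO stock to 1, 5 and 10 µM, with DMSO at most 0.1%, and exposed 48 h. Cells were fixed with 10% TCA for 60 min at 4 °C and stained 20 min at room temperature with 0.4% SRB in 1% acetic acid. Dye was eluted with 10 mM trizma base and absorbance read at 540 nm. Run in triplicate; GI50 given as mean ± SD of three determinations.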
# [2] = system: MCF7; assay: Anti-proliferative activity against human MCF7 cells incubated for 48 hrs by SRB assay; type: functional; settings: MCF7, 48 h; in short: as §1
# [3] = system: A549; assay: Anti-proliferative activity against human A549 cells incubated for 48 hrs by SRB assay; type: functional; settings: A549, 48 h
# [4] = system: HepG2; assay: Anti-proliferative activity against human HepG2 cells incubated for 48 hrs by SRB assay; type: functional; settings: HepG2, 48 h; in short: as §1
# [5] = system: MCF7; assay: Reduction in mitochondrial membrane potential in human MCF7 cells at 0.5 and 1 uM incubated for 48 hrs by JC1 dye staining based flow cytometry; type: functional, cell-based
# In short: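 MCF-7 cells (1 × 10^6 per well) in six-well plates were treated 48 h, trypsinized, washed in PBS and stained with 5 µg/mL JC-1 for 15 min at 37 °C. Cells were rinsed three times, resuspended in prewarmed medium and analysed by flow cytometry in the FL1 and FL2 channels.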
# [6] = system: MCF7; assay: Induction of ROS generation in human MCF7 cells at 1 uM incubated for 48 hrs by DCFDA dye based flow cytometry (reference value: 1.2%); type: functional
# [7] = system: MCF7; assay: Induction of apoptosis in human MCF7 cells assessed as early apoptotic cells levels at 0.5 uM incubated for 48 hrs by Annexin V-FITC and propidium iodide staining based flow cytometry (reference value: 3.57%); type: functional
# [8] = system: MCF7; assay: Induction of cell cycle arrest in human MCF7 cells assessed as accumulation at G2/M phase at 0.5 uM incubated for 48 hrs by propidium iodide staining based flow cytometry (reference value: 11.98%); type: functional
# In short: (§2)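 MCF-7 cells were treated 48 h, harvested, washed in PBS, fixed in ice-cold 70% ethanol and stained with propidium iodide. Phase distribution was measured by flow cytometry and compared with untreated cells.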
# [9] = system: MCF7; assay: Induction of cell cycle arrest in human MCF7 cells assessed as accumulation at S phase at 1 uM incubated for 48 hrs by propidium iodide staining based flow cytometry (reference value: 0.99%); type: functional; in short: as §2
# [10] = system: MCF7; assay: Induction of cell cycle arrest in human MCF7 cells assessed as accumulation at G0/G1 phase at 0.5 uM incubated for 48 hrs by propidium iodide staining based flow cytometry (reference value: 77.79%); type: functional; in short: as §2
# [11] = system: MCF7; assay: Induction of cell cycle arrest in human MCF7 cells assessed as accumulation at sub G1 phase at 0.5 uM incubated for 48 hrs by propidium iodide staining based flow cytometry (reference value: 2.75%); type: functional; in short: as §2
# [12] = system: MCF7; assay: Induction of apoptosis in human MCF7 cells assessed as late apoptotic cells levels at 0.5 uM incubated for 48 hrs by Annexin V-FITC and propidium iodide staining based flow cytometry (reference value: 3.08%); type: functional
# [13] = system: MCF7; assay: Induction of apoptosis in human MCF7 cells assessed as viable cells levels at 1 uM incubated for 48 hrs by Annexin V-FITC and propidium iodide staining based flow cytometry (reference value: 92.5%); type: functional
# [14] = system: MCF7; assay: Induction of apoptosis in human MCF7 cells assessed as induction of caspase-9 activity at 1 uM incubated for 48 hrs by ELISA method relative to control; type: functional
# In short: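 MCF-7 cells were treated for 48 h, pelleted, washed in PBS and lysed for 15 min. After centrifugation at 20,000 rpm for 15 min, caspase-9 activity in the supernatant was measured with a kit ELISA and expressed relative to untreated control. Mean ± SD of two experiments run in triplicate.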
# [15] = system: MCF7; assay: Induction of cell cycle arrest in human MCF7 cells assessed as accumulation at S phase at 0.5 uM incubated for 48 hrs by propidium iodide staining based flow cytometry (reference value: 0.99%); type: functional; in short: as §2
# [16] = system: MCF7; assay: Induction of cell cycle arrest in human MCF7 cells assessed as accumulation at G0/G1 phase at 1 uM incubated for 48 hrs by propidium iodide staining based flow cytometry (reference value: 77.79%); type: functional; in short: as §2
# [17] = system: MCF7; assay: Induction of apoptosis in human MCF7 cells assessed as viable cells levels at 0.5 uM incubated for 48 hrs by Annexin V-FITC and propidium iodide staining based flow cytometry (reference value: 92.5%); type: functional
# [18] = system: MCF7; assay: Induction of cell cycle arrest in human MCF7 cells assessed as accumulation at sub G1 phase at 1 uM incubated for 48 hrs by propidium iodide staining based flow cytometry (reference value: 2.75%); type: functional; in short: as §2
# [19] = system: MCF7; assay: Induction of cell cycle arrest in human MCF7 cells assessed as accumulation at G2/M phase at 1 uM incubated for 48 hrs by propidium iodide staining based flow cytometry (reference value: 11.98%); type: functional; in short: as §2
# [20] = system: MCF7; assay: Induction of apoptosis in human MCF7 cells assessed as reduction in Bcl2 protein levels at 1 uM incubated for 48 hrs by Western blot method; type: functional, cell-based
# In short: (§3)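 MCF-7 cells were treated for 48 h and lysed in ice-cold RIPA buffer with PMSF, aprotinin, leupeptin, pepstatin and NaF. Protein was quantified by Bradford, and 50 µg per lane was run on 12% SDS-PAGE and transferred to PVDF. Membranes were blocked 2 h in TBST with 5% blocking powder, probed with primary antibody overnight and HRP secondary for 1 h at room temperature, then detected by chemiluminescence.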
# [21] = system: MCF7; assay: Induction of apoptosis in human MCF7 cells assessed as increase in p53 protein levels at 1 uM incubated for 48 hrs by Western blot method; type: functional, cell-based; in short: as §3
# [22] = system: MCF7; assay: Induction of apoptosis in human MCF7 cells assessed as increase in p21 protein levels at 1 uM incubated for 48 hrs by Western blot method; type: functional, cell-based; in short: as §3
# [23] = system: MCF7; assay: Induction of apoptosis in human MCF7 cells assessed as necrotic cells levels at 1 uM incubated for 48 hrs by Annexin V-FITC and propidium iodide staining based flow cytometry (reference value: 0.86%); type: functional
# [24] = system: MCF7; assay: Induction of apoptosis in human MCF7 cells assessed as early apoptotic cells levels at 1 uM incubated for 48 hrs by Annexin V-FITC and propidium iodide staining based flow cytometry (reference value: 3.57%); type: functional
# [25] = system: MCF7; assay: Induction of apoptosis in human MCF7 cells assessed as increase in p27 protein levels at 1 uM incubated for 48 hrs by Western blot method; type: functional, cell-based; in short: as §3
# [26] = system: MCF7; assay: Induction of ROS generation in human MCF7 cells at 0.5 uM incubated for 48 hrs by DCFDA dye based flow cytometry (reference value: 1.2%); type: functional
# [27] = system: MCF7; assay: Induction of apoptosis in human MCF7 cells assessed as late apoptotic cells levels at 1 uM incubated for 48 hrs by Annexin V-FITC and propidium iodide staining based flow cytometry (reference value: 3.08%); type: functional
# [28] = system: MCF7; assay: Induction of apoptosis in human MCF7 cells assessed as necrotic cells levels at 0.5 uM incubated for 48 hrs by Annexin V-FITC and propidium iodide staining based flow cytometry (reference value: 0.86%); type: functional
# [29] = system: MCF7; assay: Induction of apoptosis in human MCF7 cells assessed as increase in Bax protein levels at 1 uM incubated for 48 hrs by Western blot method; type: functional, cell-based; in short: as §3
smiles,measurement,setting,value
COc1ccc(C2=C(c3ccccc3)C3(C=CC(=O)C=C3)OC2=O)cc1,GI50,[1],4.1 µM
same,GI50,[2],1.8 µM
same,GI50,[3],7.3 µM
same,GI50,[4],3.4 µM
CN1C(=O)C(c2cc3ccccc3s2)=C(c2ccccc2)C12C=CC(=O)C=C2,GI50,[1],9 µM
same,GI50,[2],4.2 µM
same,GI50,[3],18.8 µM
same,GI50,[4],7.2 µM
Cc1ccc(C2=C(c3ccccc3)C3(C=CC(=O)C=C3)N(C)C2=O)cc1Cl,GI50,[1],12.1 µM
same,GI50,[2],7.4 µM
same,GI50,[3],21.1 µM
same,GI50,[4],10.4 µM
CN1C(=O)C(c2ccc(C#N)cc2)=C(c2ccccc2)C12C=CC(=O)C=C2,GI50,[1],11.6 µM
same,GI50,[2],13.6 µM
same,GI50,[3],25.4 µM
same,GI50,[4],16.6 µM
CN1C(=O)C(c2ccc(C=O)cc2)=C(c2ccccc2)C12C=CC(=O)C=C2,GI50,[1],18.2 µM
same,GI50,[2],11.1 µM
same,GI50,[3],36.2 µM
same,GI50,[4],12.7 µM
COc1cccc2c1C(=O)c1c(O)c3c(c(O)c1C2=O)C[C@@](O)(C(=O)CO)C[C@@H]3O[C@H]1C[C@H](N)[C@H](O)[C@H](C)O1 [DOXORUBICIN],GI50,[1],0.95 µM
same,GI50,[2],1.6 µM
same,GI50,[3],1.9 µM
same,GI50,[4],1.4 µM
COc1ccc(F)cc1C1=C(c2ccccc2)C2(C=CC(=O)C=C2)OC1=O,inhibition,[5],Active
same,Activity,[6],57.4%
same,Activity,[7],4.22%
same,GI50,[1],0.9 µM
same,GI50,[2],1 µM
same,Activity,[8],9.63%
same,Activity,[9],1.3%
same,Activity,[10],81.44%
same,Activity,[11],2.89%
same,Activity,[12],7.25%
same,GI50,[3],4.6 µM
same,Activity,[13],64.39%
same,fold change (FC),[14],2
same,Activity,[15],1.12%
same,Activity,[16],88.42%
same,Activity,[17],86.85%
same,Activity,[18],3.25%
same,Activity,[19],2.2%
same,Activity,[20],Active
same,Activity,[21],Active
same,Activity,[22],Active
same,Activity,[23],4.77%
same,Activity,[24],6.64%
same,Activity,[25],Active
same,Activity,[26],16.2%
same,GI50,[4],1.4 µM
same,Activity,[27],24.21%
same,Activity,[28],1.69%
same,Activity,[29],Active
COC(=O)/C=C/C1=C(c2ccccc2)C2(C=CC(=O)C=C2)OC1=O,GI50,[1],4.3 µM
same,GI50,[2],1.2 µM
same,GI50,[3],7.8 µM
same,GI50,[4],6.3 µM
O=C1C=CC2(C=C1)OC(=O)C(c1ccc(CO)cc1)=C2c1ccccc1,GI50,[1],2.4 µM
same,GI50,[2],1.7 µM
same,GI50,[3],8.1 µM
same,GI50,[4],3.3 µM
CN1C(=O)C(c2ccc3c(c2)OCO3)=C(c2ccccc2)C12C=CC(=O)C=C2,GI50,[1],16.3 µM
same,GI50,[2],6.7 µM
same,GI50,[3],30.2 µM
same,GI50,[4],19.6 µM
CN1C(=O)C(c2cccc(Cl)c2Cl)=C(c2ccccc2)C12C=CC(=O)C=C2,GI50,[1],14 µM
same,GI50,[2],9.9 µM
same,GI50,[3],27.6 µM
same,GI50,[4],10.5 µM
CSc1ccc(C2=C(c3ccccc3)C3(C=CC(=O)C=C3)N(C)C2=O)cc1,GI50,[1],26.4 µM
same,GI50,[2],15.8 µM
same,GI50,[3],50.4 µM
same,GI50,[4],18.7 µM
CN1C(=O)C(c2ccc(CO)cc2)=C(c2ccccc2)C12C=CC(=O)C=C2,GI50,[1],11.5 µM
same,GI50,[2],7.6 µM
same,GI50,[3],13.6 µM
same,GI50,[4],7.7 µM
